Measured values as given in ChEMBL document CHEMBL1140523, “Benzazepinone Nav1.7 blockers: potential treatments for neuropathic pain” (Bioorg Med Chem Lett, 2007).

How the values were obtained:
hERG (KCNH2) = hERG (KCNH2) (Homo sapiens, UniProt Q12809); assay: (§1) Displacement of [35S]MK-0499 from hERG at 10 uM; conditions: probe [35S]MK-0499
[1] = target: Sodium channel protein type 9 subunit alpha (Homo sapiens, UniProt Q15858); assay: Inhibition of human sodium channel Nav1.7 by FRET assay
In short: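 hNav1.7 block was measured in a functional membrane-potential assay read out as FRET between two membrane-associated dyes.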

[2] = (§2) Oral bioavailability in Sprague-Dawley rat at 3 mg/kg; format: ADME, organism-based; conditions: Sprague-Dawley, in vivo
In short: (§3)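 Fasted male Sprague–Dawley rats received 1.0 mg/kg iv through a femoral vein cannula (n = 3) or 3.0 mg/kg po by gavage (n = 3). Serial blood was drawn at 5 min (iv only), 15 and 30 min, and 1, 2, 4, 6 and 8 h. Plasma was protein-precipitated with acetonitrile and analysed by LC–MS/MS.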

[3] = Cmax in Sprague-Dawley rat at 1 mg/kg, iv or 3 mg/kg, po; format: ADME, organism-based; conditions: in vivo; in short: as §3
[4] = Plasma clearance in Sprague-Dawley rat at 1 mg/kg, iv or 3 mg/kg, po; format: ADME, organism-based; in short: as §3
[5] = (§4) Half life in Sprague-Dawley rat at 1 mg/kg, iv or 3 mg/kg, po; format: ADME, organism-based; conditions: Sprague-Dawley, in vivo; in short: as §3
Rattus norvegicus [6] = assay: Reversal of allodynia in rat at 10 mg/kg, po after 2 hrs; format: functional
Rattus norvegicus [7] = assay: Reversal of allodynia in rat at 10 mg/kg, po after 4 hrs; format: functional
[8] = target: Voltage-gated inwardly rectifying potassium channel KCNH2 (Homo sapiens, UniProt Q12809); assay: as §1; conditions: 10 µM
Rattus norvegicus [9] = assay: as §2; format: ADME, organism-based; conditions: in vivo; in short: as §3
Rattus norvegicus [10] = assay: as §4; format: ADME, organism-based; conditions: in vivo; in short: as §3

Chain of hERG (KCNH2) (Q12809 whole entry): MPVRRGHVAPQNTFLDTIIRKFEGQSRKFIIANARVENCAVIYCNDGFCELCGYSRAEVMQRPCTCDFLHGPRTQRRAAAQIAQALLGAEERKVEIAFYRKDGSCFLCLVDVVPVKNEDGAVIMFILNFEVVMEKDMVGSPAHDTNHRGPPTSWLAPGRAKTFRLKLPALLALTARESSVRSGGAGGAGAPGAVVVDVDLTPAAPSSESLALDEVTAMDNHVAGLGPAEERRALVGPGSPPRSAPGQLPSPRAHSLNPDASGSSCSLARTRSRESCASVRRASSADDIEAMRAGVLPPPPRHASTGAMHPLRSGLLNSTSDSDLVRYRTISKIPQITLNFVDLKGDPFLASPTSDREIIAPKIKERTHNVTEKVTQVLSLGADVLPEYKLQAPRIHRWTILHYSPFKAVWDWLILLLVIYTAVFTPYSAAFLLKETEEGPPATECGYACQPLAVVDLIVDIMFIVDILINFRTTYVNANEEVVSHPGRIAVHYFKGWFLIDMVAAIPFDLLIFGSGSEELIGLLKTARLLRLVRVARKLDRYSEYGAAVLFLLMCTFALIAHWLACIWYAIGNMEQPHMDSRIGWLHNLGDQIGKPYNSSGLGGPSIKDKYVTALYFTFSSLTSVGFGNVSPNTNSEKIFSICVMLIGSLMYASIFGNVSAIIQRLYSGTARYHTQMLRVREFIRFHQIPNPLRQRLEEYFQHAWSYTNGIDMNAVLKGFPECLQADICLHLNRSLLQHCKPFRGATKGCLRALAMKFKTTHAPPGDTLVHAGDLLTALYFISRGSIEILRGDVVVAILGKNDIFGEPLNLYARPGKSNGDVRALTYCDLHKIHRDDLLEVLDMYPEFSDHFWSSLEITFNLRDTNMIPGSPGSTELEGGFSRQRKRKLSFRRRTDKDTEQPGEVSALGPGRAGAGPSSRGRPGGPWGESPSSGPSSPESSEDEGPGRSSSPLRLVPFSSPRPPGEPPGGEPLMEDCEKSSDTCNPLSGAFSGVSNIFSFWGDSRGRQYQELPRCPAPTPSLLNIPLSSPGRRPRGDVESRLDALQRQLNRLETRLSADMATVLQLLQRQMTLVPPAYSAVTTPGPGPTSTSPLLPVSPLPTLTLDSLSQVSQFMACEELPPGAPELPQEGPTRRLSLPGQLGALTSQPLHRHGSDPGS
Chain of Sodium channel protein type 9 subunit alpha (Q15858 whole entry): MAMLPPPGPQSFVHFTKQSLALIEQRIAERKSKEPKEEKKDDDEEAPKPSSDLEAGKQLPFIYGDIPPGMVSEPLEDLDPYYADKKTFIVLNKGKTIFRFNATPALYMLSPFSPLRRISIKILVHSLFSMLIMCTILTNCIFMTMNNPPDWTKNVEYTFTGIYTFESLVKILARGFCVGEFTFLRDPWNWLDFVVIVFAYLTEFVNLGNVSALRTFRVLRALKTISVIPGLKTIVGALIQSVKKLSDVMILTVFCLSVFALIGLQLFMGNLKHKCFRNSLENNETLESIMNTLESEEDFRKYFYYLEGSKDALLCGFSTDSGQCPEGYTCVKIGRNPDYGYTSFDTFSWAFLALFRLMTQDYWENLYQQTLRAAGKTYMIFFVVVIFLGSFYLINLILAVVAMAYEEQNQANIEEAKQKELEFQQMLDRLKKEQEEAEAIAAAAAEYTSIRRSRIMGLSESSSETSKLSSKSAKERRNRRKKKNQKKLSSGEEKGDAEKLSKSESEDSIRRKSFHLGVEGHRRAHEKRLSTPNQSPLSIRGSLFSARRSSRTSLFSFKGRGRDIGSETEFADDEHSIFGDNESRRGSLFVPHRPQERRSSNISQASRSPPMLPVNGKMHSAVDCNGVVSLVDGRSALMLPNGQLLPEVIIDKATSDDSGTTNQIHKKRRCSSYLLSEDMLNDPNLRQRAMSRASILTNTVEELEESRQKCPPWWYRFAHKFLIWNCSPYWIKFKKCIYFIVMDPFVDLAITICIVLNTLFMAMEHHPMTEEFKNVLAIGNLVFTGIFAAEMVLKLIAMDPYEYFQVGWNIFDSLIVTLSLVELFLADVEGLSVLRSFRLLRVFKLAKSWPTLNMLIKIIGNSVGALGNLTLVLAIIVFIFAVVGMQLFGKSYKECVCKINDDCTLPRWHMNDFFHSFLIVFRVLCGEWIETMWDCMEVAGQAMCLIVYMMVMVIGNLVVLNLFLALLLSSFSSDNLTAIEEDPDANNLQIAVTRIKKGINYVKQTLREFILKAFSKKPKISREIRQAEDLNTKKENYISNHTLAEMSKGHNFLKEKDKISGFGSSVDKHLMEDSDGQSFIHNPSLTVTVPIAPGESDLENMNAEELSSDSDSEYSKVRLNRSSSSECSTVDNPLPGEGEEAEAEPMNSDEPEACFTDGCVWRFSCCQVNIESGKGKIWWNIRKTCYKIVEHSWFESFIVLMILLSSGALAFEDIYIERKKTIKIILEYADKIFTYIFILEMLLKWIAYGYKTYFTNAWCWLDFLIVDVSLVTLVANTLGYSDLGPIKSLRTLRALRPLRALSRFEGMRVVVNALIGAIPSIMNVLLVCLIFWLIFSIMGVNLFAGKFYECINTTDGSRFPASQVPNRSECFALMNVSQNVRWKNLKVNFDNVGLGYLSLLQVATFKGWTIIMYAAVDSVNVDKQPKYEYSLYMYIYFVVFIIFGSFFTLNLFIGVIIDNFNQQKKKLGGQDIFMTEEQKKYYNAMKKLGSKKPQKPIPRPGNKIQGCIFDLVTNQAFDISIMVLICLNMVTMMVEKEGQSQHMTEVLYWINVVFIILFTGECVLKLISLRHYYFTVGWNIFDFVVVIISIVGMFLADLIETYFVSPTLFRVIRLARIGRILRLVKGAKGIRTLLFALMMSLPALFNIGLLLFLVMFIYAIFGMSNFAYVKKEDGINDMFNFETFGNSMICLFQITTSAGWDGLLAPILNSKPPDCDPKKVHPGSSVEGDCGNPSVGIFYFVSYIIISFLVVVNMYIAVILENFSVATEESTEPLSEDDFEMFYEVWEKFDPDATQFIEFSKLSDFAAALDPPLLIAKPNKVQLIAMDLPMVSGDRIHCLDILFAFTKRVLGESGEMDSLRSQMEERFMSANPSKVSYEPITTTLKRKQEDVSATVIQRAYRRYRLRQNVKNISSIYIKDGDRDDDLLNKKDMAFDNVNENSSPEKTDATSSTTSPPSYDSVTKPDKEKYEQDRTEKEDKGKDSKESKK
Chain of Voltage-gated inwardly rectifying potassium channel KCNH2 (Q12809 whole entry): as the sequence (Q12809 whole entry) above

CC(C)N1C(=O)[C@H](NC(=O)[C@@H](Cc2ccccc2OC(F)(F)F)NC(=O)OC(C)(C)C)CCc2ccccc21
inhibition at 10 µM (hERG (KCNH2)): 17%

CC(C)N1C(=O)[C@H](NC(=O)[C@@H](Cc2ccccc2OC(F)(F)F)NC(=O)c2ccc(F)cc2C(F)(F)F)CCc2ccccc21
IC50 [1]: 128 nM
inhibition at 10 µM (hERG (KCNH2)): 31%
bioavailability [2]: 86%
Cmax [3]: 430 nM
clearance [4]: 51 mL/min/kg
half-life [5]: 2.6 h

CC(C)N1C(=O)[C@H](NC(=O)[C@@H](Cc2ccccc2OC(F)(F)F)NC(=O)c2ccccn2)CCc2ccccc21
IC50 [1]: 177 nM
inhibition at 10 µM (hERG (KCNH2)): 61%
bioavailability [2]: 60%
Cmax [3]: 550 nM
clearance [4]: 43 mL/min/kg
half-life [5]: 1.2 h

CC(C)N1C(=O)[C@H](NC(=O)[C@@H](Cc2ccccc2OC(F)(F)F)NC(=O)c2ccncc2)CCc2ccccc21
IC50 [1]: 453 nM
inhibition at 10 µM (hERG (KCNH2)): 44%

CC(C)N1C(=O)[C@H](NC(=O)[C@@H](Cc2ccccc2OC(F)(F)F)NC(=O)c2cncnc2)CCc2ccccc21
IC50 [1]: > 1000 nM

CC(C)N1C(=O)[C@H](NC(=O)[C@@H](Cc2cccc(F)c2F)NC(=O)c2ccc(F)cc2C(F)(F)F)CCc2cc(Cl)ccc21
IC50 [1]: 146 nM
inhibition at 10 µM (hERG (KCNH2)): 3%

CC(C)N1C(=O)[C@H](NC(=O)[C@@H](Cc2ccccc2OC(F)(F)F)NC(=O)c2ccc(F)cc2C(F)(F)F)CCc2cc(Cl)ccc21
IC50 [1]: 169 nM
inhibition at 10 µM (hERG (KCNH2)): 7%
bioavailability [2]: 65%
Cmax [3]: 520 nM
clearance [4]: 29 mL/min/kg
half-life [5]: 2.6 h

CC(C)N1C(=O)[C@H](NC(=O)[C@@H](Cc2ccccc2OC(F)(F)F)NC(=O)OC(C)(C)C)COc2ccccc21
IC50 [1]: 44 nM
inhibition at 10 µM (hERG (KCNH2)): 17%
bioavailability [2]: 25%
clearance [4]: 40 mL/min/kg
half-life [5]: 2 h

CC(C)N1C(=O)[C@H](NC(=O)[C@@H](Cc2ccccc2F)NC(=O)c2ccc(F)cc2C(F)(F)F)CCc2cc(Cl)ccc21
IC50 [1]: 30 nM
inhibition at 10 µM (hERG (KCNH2)): 32%
bioavailability [2]: 90%
Cmax [3]: 330 nM
clearance [4]: 44 mL/min/kg
half-life [5]: 2.8 h
Activity (Rattus norvegicus [6]): 56%
Activity (Rattus norvegicus [7]): 28%

CC(C)N1C(=O)[C@H](NC(=O)[C@@H](Cc2ccc(F)cc2F)NC(=O)c2ccc(F)cc2C(F)(F)F)CCc2cc(Cl)ccc21
IC50 [1]: > 1000 nM

CC(C)N1C(=O)[C@H](NC(=O)[C@@H](Cc2ccccc2OC(F)(F)F)NC(=O)C(C)(C)C)CCc2ccccc21
IC50 [1]: 131 nM
inhibition at 10 µM (hERG (KCNH2)): 18%
bioavailability [2]: 16%
Cmax [3]: 140 nM
clearance [4]: 31 mL/min/kg
half-life [5]: 1.8 h

CC(C)N1C(=O)[C@H](NC(=O)[C@@H](Cc2ccccc2OC(F)(F)F)NC(=O)OC(C)(C)C)CCc2cc(Cl)ccc21
IC50 [1]: 108 nM
inhibition at 10 µM (hERG (KCNH2)): 32%
bioavailability [2]: 31%
clearance [4]: 13 mL/min/kg
half-life [5]: 3 h

CC(C)N1C(=O)[C@H](NC(=O)[C@@H](Cc2ccccc2OC(F)(F)F)NC(=O)C(C)(C(F)(F)F)C(F)(F)F)CCc2ccccc21
IC50 [1]: 203 nM
inhibition at 10 µM (hERG (KCNH2)): 10%
bioavailability [2]: 42%
Cmax [3]: 330 nM
clearance [4]: 23 mL/min/kg
half-life [5]: 2.5 h

CC(C)N1C(=O)[C@H](NC(=O)[C@@H](Cc2c(F)cccc2F)NC(=O)c2ccc(F)cc2C(F)(F)F)CCc2cc(Cl)ccc21
IC50 [1]: 290 nM
inhibition at 10 µM (hERG (KCNH2)): 7%
bioavailability [2]: 68%
Cmax [3]: 740 nM
clearance [4]: 19 mL/min/kg
half-life [5]: 2 h
Activity (Rattus norvegicus [6]): 18%
Activity (Rattus norvegicus [7]): 35%

CC(C)N1C(=O)[C@H](NC(=O)[C@@H](Cc2c(Cl)cccc2Cl)NC(=O)c2ccc(F)cc2C(F)(F)F)CCc2cc(Cl)ccc21
IC50 [1]: 107 nM
inhibition at 10 µM (hERG (KCNH2)): 20%
bioavailability [2]: 70%
Cmax [3]: 1470 nM
clearance [4]: 12 mL/min/kg
half-life [5]: 2.9 h
Activity (Rattus norvegicus [6]): 14%
Activity (Rattus norvegicus [7]): 9%

CC(C)N1C(=O)[C@H](NC(=O)[C@@H](Cc2ccccc2OC(F)(F)F)NC(=O)c2ncccn2)CCc2ccccc21
IC50 [1]: > 1000 nM
inhibition at 10 µM (hERG (KCNH2)): 15%

CC(C)N1C(=O)[C@H](NC(=O)[C@@H](Cc2cc(F)ccc2F)NC(=O)c2ccc(F)cc2C(F)(F)F)CCc2cc(Cl)ccc21
IC50 [1]: 232 nM
inhibition at 10 µM (hERG (KCNH2)): 10%
bioavailability [2]: 42%
Cmax [3]: 260 nM
clearance [4]: 32 mL/min/kg
half-life [5]: 2.2 h
Activity (Rattus norvegicus [6]): 55%
Activity (Rattus norvegicus [7]): 61%

CC(C)N1C(=O)[C@H](NC(=O)[C@@H](Cc2ccccc2OC(F)(F)F)NC(=O)C(F)(F)F)CCc2ccccc21
IC50 [1]: 868 nM
inhibition at 10 µM (hERG (KCNH2)): 40%

CC(C)N1C(=O)[C@H](NC(=O)[C@@H](Cc2ccccc2OC(F)(F)F)NC(=O)c2ccccc2C(F)(F)F)CCc2ccccc21
IC50 [1]: 98 nM
inhibition at 10 µM (hERG (KCNH2)): 0%

CC(C)N1C(=O)[C@H](NC(=O)[C@@H](Cc2ccccc2OC(F)(F)F)NC(=O)c2ccc(F)cc2)CCc2ccccc21
IC50 [1]: 94 nM
inhibition at 10 µM (hERG (KCNH2)): 26%
bioavailability [2]: 50%
Cmax [3]: 240 nM
clearance [4]: 66 mL/min/kg
half-life [5]: 2.1 h

CC(C)N1C(=O)[C@H](NC(=O)[C@@H](Cc2ccccc2OC(F)(F)F)NC(=O)c2ccc(C(F)(F)F)cc2)CCc2ccccc21
IC50 [1]: 175 nM
inhibition at 10 µM (hERG (KCNH2)): 43%

CC(=O)N[C@H](Cc1ccccc1OC(F)(F)F)C(=O)N[C@@H]1CCc2ccccc2N(C(C)C)C1=O
IC50 [1]: > 1000 nM
inhibition at 10 µM (hERG (KCNH2)): 9%

CC(C)N1C(=O)[C@H](NC(=O)[C@@H](Cc2ccccc2OC(F)(F)F)NC(=O)c2ccccc2)CCc2ccccc21
IC50 [1]: 22 nM
inhibition at 10 µM (hERG (KCNH2)): 83%
bioavailability [2]: 18%
Cmax [3]: 150 nM
clearance [4]: 43 mL/min/kg
half-life [5]: 1.5 h

CC(C)N1C(=O)C(NC(=O)[C@@H](Cc2ccccc2OC(F)(F)F)NC(=O)OC(C)(C)C)CCc2cccnc21 (stereo in doubt; 24)
IC50 [1]: 80 nM
Inhibition [8]: 7%
F (Rattus norvegicus [9]): 4%
t1/2 (Rattus norvegicus [10]): 1.9 h

CC(C)N1C(=O)C(NC(=O)[C@@H](Cc2ccccc2OC(F)(F)F)NC(=O)OC(C)(C)C)CCc2cccnc21 (stereo in doubt; 25)
IC50 [1]: 79 nM
Inhibition [8]: 18%
F (Rattus norvegicus [9]): 27%
clearance [4]: 24 mL/min/kg
half-life [5]: 1.4 h
